Laboratory results: PMC6097893 (Cell chemical biology, 2018)

Experiments:
ZIKV PF13-251013-18 = assay: Viral infectivity assay; format: cell-based, Zika virus; details: read-out: IC90 against ZIKV PF13-251013-18, Vero cells
DENV2 sE Q271E = DENV2 sE Q271E (Dengue virus type 2, UniProt P14340, Q551E); assay: Biolayer interferometry, DENV2 sE Q271E; format: binding, dengue virus serotype 2; details: versus wildtype sE
DENV2 sE-M196V = DENV2 sE-M196V (Dengue virus type 2, UniProt P14340, M476V); assay: Biolayer interferometry, DENV2 sE-M196V; format: binding, dengue virus serotype 2; details: versus wildtype sE
[1] = system: DENV2 NGC E-M196V mutant virus; assay: Viral infectivity assay; format: cell-based, dengue virus serotype 2; details: versus DENV2 NGC wildtype
Procedure, shortened: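 DENV2 inoculum in EBSS at MOI 1 pre-incubated with test compound over a concentration series, 45 min at 37 °C. The mixture was added to cell monolayers for 1 h at 37 °C, then washed off with PBS. Inhibitor-free medium was added for 24 h (single cycle). Supernatant yield was titred by plaque assay on BHK-21 cells with CMC overlay, 4.5 days, crystal violet.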

In the case of NC(=O)c1cccc(-c2cc(Nc3ccc(OC(F)(F)F)cc3)ncn2)c1 [GNF-2], the IC90 (ZIKV PF13-251013-18) is reported as 107 µM, the “Effect of Q271E substitution on binding” value (DENV2 sE Q271E) is reported as “affinity comparable to wildtype” and the “Effect of M196V mutation on binding” value (DENV2 sE-M196V) is reported as “more significantly affected”. For the same molecule, the “Sensitivity of DENV2 E-M196V virus to compound” value [1] was “Reduced sensitivity”.
